According to ChEMBL document CHEMBL3112575, “N¹,N¹-Dimethyl-N³-(3-(trifluoromethyl)phenethyl)propane-1,3-diamine, a new lead for the treatment of human African trypanosomiasis” (Eur J Med Chem, 2014):

tested on: Trypanosoma brucei brucei; experiment: Antitrypanosomal activity against bloodstream form of Trypanosoma brucei brucei 427 after 48 hrs by Alamar Blue staining based fluorescence assay; assay type: functional, organism-based; details: Trypanosoma brucei, 427, 48 h
How it was run: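 Starting inoculum 2×10³ bloodstream-form parasites per well in HMI-9 with 10% FBS, exposed to two-fold serial drug dilutions for 48 h at 37°C, 5% CO₂. Alamar Blue then added, with a further 4 h incubation. Fluorescence read at Ex 544/Em 590. Each plate included drug-free parasite wells and parasite-free, drug-free wells. IC₅₀ from three biological replicates, each the mean of three technical replicates.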

IC50	Compound
0.3 µM	COc1cc(CCNCCCN(C)C)c(Br)cc1Br
> 8 µM	CN(C)CCCNCCc1ccc(Cl)cc1Cl
> 8 µM	COc1c(Br)cc(CNCCCN(C)C)cc1Br
> 8 µM	CN(C)CCCNCCc1c(Cl)cccc1Cl
> 8 µM	COc1ccc(CNCCCN(C)C)cc1
4.6 µM	COc1cc(CNCCCN(C)C)c(Br)cc1Br
> 8 µM	CN(C)CCCNCCc1c(F)cccc1Cl
> 8 µM	CN(C)CCCNCCc1ccc(Cl)cc1
4 µM	CN(C)CCCNCCc1ccc2ccccc2c1
> 8 µM	CN(C)CCCNC1Cc2ccccc2C1
> 8 µM	COc1ccc(CCNCCCN(C)C)cc1Br
> 8 µM	CN(C)CCCNCCc1ccc(Cl)c(Cl)c1
4 µM	COc1ccc(Br)c(CCNCCCN(C)C)c1Br
> 8 µM	CN(C)CCCNCCc1cccc(Br)c1
0.7 µM	CN(C)CCCNCCc1cccc(Cl)c1
> 8 µM	COc1cccc(CCNCCCN(C)C)c1
> 8 µM	CN(C)CCCNCCc1ccccc1F
> 8 µM	CN(C)CCCNCCc1cccs1

IC50	Compound
2.2 µM	CN(C)CCCNCc1cc(O)c(Br)cc1Br
> 8 µM	CN(C)CCCNCCc1cccc(F)c1
> 8 µM	COc1cccc(CNCCCN(C)C)c1
> 8 µM	CN(C)CCCNCCc1ccccc1Br
> 8 µM	CN(C)CCCNCc1cccc(O)c1
> 8 µM	CN(C)CCCNCc1c(Br)cc(Br)c(O)c1Br
> 8 µM	COc1c(Br)cc(Br)c(CNCCCN(C)C)c1Br
> 8 µM	COc1ccc(CCNCCCN(C)C)cc1Cl
> 8 µM	COc1cc(CCN(CCCN(C)C)C(C)=O)c(Br)cc1Br
> 8 µM	CN(C)CCCNCCc1ccccc1Cl
> 8 µM	CN(C)CCCNCc1cc(Br)c(O)c(Br)c1
> 8 µM	CN(C)CCCNCc1ccc(O)cc1
> 8 µM	COc1ccc(Br)cc1CCNCCCN(C)C
> 8 µM	CN(C)CCCNCCc1ccc(Br)cc1
> 8 µM	C#CCN(CCCN(C)C)CCc1cc(OC)c(Br)cc1Br
> 8 µM	CN(C)CCCNCCc1ccc(F)cc1
0.5 µM	CN(C)CCCNCCc1cccc(C(F)(F)F)c1

Compound	IC50
C#CCCNCCc1cc(OC)c(Br)cc1Br	> 8 µM
C#CCNCCc1cc(OC)c(Br)cc1Br	> 8 µM
COc1cc(CCNCCCO)c(Br)cc1Br	> 8 µM
COc1cc(CCN2CCCC2)c(Br)cc1Br	> 8 µM
COc1cc(CCNCCCN)c(Br)cc1Br	2 µM
